According to ChEMBL document CHEMBL1125034, “Design and synthesis of 4H-3,1-benzoxazin-4-ones as potent alternate substrate inhibitors of human leukocyte elastase” (J Med Chem, 1990):
pKi: −log10 of the molar value.

Legend:
[1] = biological target: T1, Neutrophil elastase (Homo sapiens) (UniProt P08246); assay: Component acylation rate constant for interaction with human leukocyte elastase
T1 sequence (whole entry): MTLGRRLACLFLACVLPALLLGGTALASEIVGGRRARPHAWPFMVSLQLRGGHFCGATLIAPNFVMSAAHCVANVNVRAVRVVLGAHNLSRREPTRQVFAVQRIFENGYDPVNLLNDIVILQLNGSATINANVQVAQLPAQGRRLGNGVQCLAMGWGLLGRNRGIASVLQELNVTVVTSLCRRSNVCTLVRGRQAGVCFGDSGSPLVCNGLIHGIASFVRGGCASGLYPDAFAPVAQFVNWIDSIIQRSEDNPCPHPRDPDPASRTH

[2] = Alkaline hydrolysis rate of the compound; assay type: ADME
Outline: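 Alkaline hydrolysis rate constants measured at several pH values at 25 °C. Loss of the long-wavelength UV chromophore (λmax typically 300-345 nm) was followed by spectrophotometer.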

[3] = Partition coefficient (logD7.4); assay type: physicochemical; settings: octanol/water, pH 7.4
[4] = biological target: T1, Neutrophil elastase (Homo sapiens); assay: Component deacylation rate constant for interaction with human leukocyte elastase
Neutrophil elastase = biological target: T2, Neutrophil elastase (Homo sapiens, UniProt P08246); assay: Inhibition of human leukocyte elastase
T2 sequence (P08246 whole entry): T1 sequence (whole entry)

- Log kon [1]: 3.45
- Log kOH- [2]: -0.44
- logD [3]: 1.7
- Log koff [4]: -2.74
- pKi (Neutrophil elastase): 6.19
SMILES: CCCCNc1nc2cc(N)ccc2c(=O)o1
